Assay results reported in ChEMBL document CHEMBL4725245, “The synthesis and biological evaluation of nucleobases/tetrazole hybrid compounds: A new class of phosphodiesterase type 3 (PDE3) inhibitors” (Bioorg Med Chem, 2020).

Tests used:
MCF7 = assay: Antiproliferative activity against human MCF7 cells assessed as growth inhibition after 24 hrs by MTT assay; assay type: functional, cell-based; conditions: MCF7, 24 h
Method in brief: (§1)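 Cells held in DMEM with 10% heat-inactivated FBS, penicillin and streptomycin at 37 °C, 5% CO2. HeLa seeded at 5000 cells/well or MCF-7 at 10,000 cells/well, grown overnight, then exposed to compounds at 0.0–200.0 µM (two-fold steps) for 24 h. MTT 0.5 mg/mL for 4 h at 37 °C, formazan dissolved in DMSO, absorbance read at 545 nm with 630 nm reference.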

HeLa = assay: Antiproliferative activity against human HeLa cells assessed as reduction in cell viability after 24 hrs by MTT assay; assay type: functional, cell-based; method in brief: as §1
[1] = biological target: cGMP-inhibited 3',5'-cyclic phosphodiesterase 3A (Homo sapiens, UniProt Q14432); assay: Inhibition of human PDE3A expressed in Sf9 cells using cAMP as substrate after 60 mins by IMAP TR-FRET assay
Chain of cGMP-inhibited 3',5'-cyclic phosphodiesterase 3A (Q14432 whole entry): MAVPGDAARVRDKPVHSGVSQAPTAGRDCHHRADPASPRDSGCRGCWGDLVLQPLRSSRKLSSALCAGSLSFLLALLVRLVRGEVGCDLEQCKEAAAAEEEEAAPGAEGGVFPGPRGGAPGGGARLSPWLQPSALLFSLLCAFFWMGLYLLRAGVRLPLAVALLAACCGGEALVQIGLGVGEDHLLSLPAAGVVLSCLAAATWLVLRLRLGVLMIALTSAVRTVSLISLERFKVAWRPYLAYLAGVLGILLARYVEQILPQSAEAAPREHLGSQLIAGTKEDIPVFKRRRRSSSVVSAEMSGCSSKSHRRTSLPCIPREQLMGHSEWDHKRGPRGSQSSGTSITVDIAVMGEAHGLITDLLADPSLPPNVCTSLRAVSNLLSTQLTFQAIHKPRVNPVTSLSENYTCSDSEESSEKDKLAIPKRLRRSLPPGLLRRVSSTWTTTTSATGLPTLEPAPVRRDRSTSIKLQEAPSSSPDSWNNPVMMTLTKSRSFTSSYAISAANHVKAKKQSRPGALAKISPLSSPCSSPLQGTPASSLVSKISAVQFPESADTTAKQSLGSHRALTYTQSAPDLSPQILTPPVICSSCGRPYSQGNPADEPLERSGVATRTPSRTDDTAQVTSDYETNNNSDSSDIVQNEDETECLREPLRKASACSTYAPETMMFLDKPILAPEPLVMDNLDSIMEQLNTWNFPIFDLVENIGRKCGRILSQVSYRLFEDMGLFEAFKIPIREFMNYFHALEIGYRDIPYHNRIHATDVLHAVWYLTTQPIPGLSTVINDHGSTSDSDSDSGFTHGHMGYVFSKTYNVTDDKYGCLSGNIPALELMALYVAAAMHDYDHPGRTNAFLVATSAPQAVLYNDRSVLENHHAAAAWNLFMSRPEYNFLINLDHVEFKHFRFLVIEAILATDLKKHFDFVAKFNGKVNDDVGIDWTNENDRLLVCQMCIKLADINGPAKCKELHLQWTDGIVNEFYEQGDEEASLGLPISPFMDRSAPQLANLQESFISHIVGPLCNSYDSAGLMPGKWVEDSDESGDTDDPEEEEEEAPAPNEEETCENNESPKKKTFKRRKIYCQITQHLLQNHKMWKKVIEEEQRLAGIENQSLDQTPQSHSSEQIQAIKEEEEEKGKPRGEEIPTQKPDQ

IC50 (MCF7) [µM] | IC50 (HeLa) [µM] | IC50 [1] [µM] | Compound
54 | 38.9 | – | O=c1ccn(CCCOc2ccc(-c3nnn[nH]3)cc2)c(=O)[nH]1
90.5 | 68 | – | Nc1nc2c(ncn2CCCCOc2ccc(-c3nnn[nH]3)cc2)c(=O)[nH]1
– | – | 0.00389 | O=C1CCc2cc(OCCCCc3nnnn3C3CCCCC3)ccc2N1 [CILOSTAZOL]
35.8 | 25.6 | – | O=c1ccn(CCCCOc2ccc(-c3nnn[nH]3)cc2)c(=O)[nH]1
59.5 | 45.1 | – | Cn1c(=O)c2c(ncn2CCCCOc2ccc(-c3nnn[nH]3)cc2)n(C)c1=O
73.7 | 59.9 | – | Cn1cnc2c1c(=O)n(CCCCOc1ccc(-c3nnn[nH]3)cc1)c(=O)n2C
54.5 | 38.4 | 0.00391 | Nc1ncnc2c1ncn2CCCCOc1ccc(-c2nnn[nH]2)cc1
80.7 | 57.7 | – | O=c1ccnc(SCCCOc2ccc(-c3nnn[nH]3)cc2)[nH]1
65.6 | 49.3 | – | O=c1cnn(CCCOc2ccc(-c3nnn[nH]3)cc2)c(=O)[nH]1
29.4 | 21.1 | – | Nc1ncnc2c1ncn2CCCOc1ccc(-c2nnn[nH]2)cc1
76 | 63.3 | – | O=c1cnn(CCCCOc2ccc(-c3nnn[nH]3)cc2)c(=O)[nH]1
25.7 | 18.4 | – | Nc1nc2c(ncn2CCCOc2ccc(-c3nnn[nH]3)cc2)c(=O)[nH]1
49.2 | 27.9 | – | CN(Cc1cnc2nc(N)nc(N)c2n1)c1ccc(C(=O)N[C@@H](CCC(=O)O)C(=O)O)cc1 [METHOTREXATE]
74.7 | 55.3 | 0.00583 | Cn1c(=O)c2c(ncn2CCCOc2ccc(-c3nnn[nH]3)cc2)n(C)c1=O
68.4 | 50.6 | 0.00513 | O=c1ccnc(SCCCCOc2ccc(-c3nnn[nH]3)cc2)[nH]1
73.3 | 61.1 | – | Cn1cnc2c1c(=O)n(CCCOc1ccc(-c3nnn[nH]3)cc1)c(=O)n2C
